SMILES strings stand for the structures. Calls of active or inactive are those of the source. The calls are words filed in the database; no cut-off is given here.

For experiment [1], the system named is Transthyretin (Homo sapiens), P02766 [V50M]. Nature of the experiment: Stabilization of TTR V30M mutant (unknown origin) expressed in Escherichia coli assessed as formation of TTR tetramer band formation at 40 to 100 mM after 4 mins by SDS-PAGE analysis based glutaraldehyde cross-linking assay.
For experiment [2] the test system is unchanged. Nature of the experiment: Inhibition of ANS binding to TTR V30M mutant (unknown origin) expressed in Escherichia coli assessed as increase in BC50 for ANS binding to TTR at 100 mM in presence of 150 mM Na+ by fluorescence-based assay.
Experiment [3] shares this test system. The experiment in a line: Inhibition of ANS binding to TTR V30M mutant (unknown origin) expressed in Escherichia coli assessed as increase in BC50 for ANS binding to TTR at 100 mM in presence of 150 mM K+ by fluorescence-based assay.
Experiment [4] has the same test system. Nature of the experiment: Stabilization of TTR V30M mutant (unknown origin) expressed in Escherichia coli assessed as formation of TTR tetramer band formation at 1 uM after 4 mins by SDS-PAGE analysis based glutaraldehyde cross-linking assay.
For experiment [5] the test system is unchanged. Nature of the experiment: Inhibition of TTR V30M mutant (unknown origin)-mediated amyloid fibril formation expressed in Escherichia coli assessed as amyloid fibril percentage at 5 uM after 4 days by thioflavin-T-fluorescence based assay (reference value: 100%). Also on record: scale not given: the % may be the effect or the level left. An outline of the steps: (§1)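 Acid-driven aggregation: 2 μM E. coli-expressed V30M-TTR in 50 mM sodium acetate pH 4.2 held with compound at room temperature for 4 days. Stopped with 0.2 M Tris-HCl pH 8.0, then thioflavin-T added to 20 μM and fluorescence read at ex 440/em 484 nm. Values are amyloid fibril % relative to no-compound control.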

The test system is the same in experiment [6]. Nature of the experiment: Stabilization of TTR V30M mutant (unknown origin) expressed in Escherichia coli assessed as formation of TTR tetramer band formation at 2 uM after 4 mins by SDS-PAGE analysis based glutaraldehyde cross-linking assay.
The test system is the same in experiment [7]. Nature of the experiment: Inhibition of TTR V30M mutant (unknown origin)-mediated amyloid fibril formation expressed in Escherichia coli assessed as amyloid fibril percentage at 0.5 uM after 4 days by thioflavin-T-fluorescence based assay (reference value: 100%). Also on record: scale not given: the % may be the effect or the level left. The procedure, abridged: as §1

Experiment [8] has the same test system. Nature of the experiment: Inhibition of TTR V30M mutant (unknown origin)-mediated amyloid fibril formation expressed in Escherichia coli assessed as amyloid fibril percentage at 1.5 uM after 4 days by thioflavin-T-fluorescence based assay (reference value: 100%). Set-up: scale not given: the % may be the effect or the level left. An outline of the steps:
as §1

For experiment [9] the test system is unchanged. The experiment in a line: Inhibition of TTR V30M mutant (unknown origin)-mediated amyloid fibril formation expressed in Escherichia coli assessed as amyloid fibril percentage at 0.2 mM after 4 days by thioflavin-T-fluorescence based assay (reference value: 100%). Also on record: scale not given: the % may be the effect or the level left. An outline of the steps: as §1

The test system is the same in experiment [10]. The experiment in a line: Inhibition of ANS binding to TTR V30M mutant (unknown origin) expressed in Escherichia coli assessed as increase in BC50 for ANS binding to TTR at 10 mM in presence of 150 mM Na+ by fluorescence-based assay.
Experiment [11] shares this test system. Nature of the experiment: Stabilization of TTR V30M mutant (unknown origin) expressed in Escherichia coli assessed as formation of TTR tetramer band formation after 4 mins by SDS-PAGE analysis based glutaraldehyde cross-linking assay.
Experiment [12] has the same test system. Nature of the experiment: Inhibition of TTR V30M mutant (unknown origin)-mediated amyloid fibril formation expressed in Escherichia coli assessed as amyloid fibril percentage at 0.6 mM after 4 days by thioflavin-T-fluorescence based assay (reference value: 100%). Also on record: scale not given: the % may be the effect or the level left. The procedure, abridged:
as §1

Experiment [13] shares this test system. The experiment in a line: Inhibition of ANS binding to TTR V30M mutant (unknown origin) expressed in Escherichia coli assessed as increase in BC50 for ANS binding to TTR at 10 mM in presence of 150 mM K+ by fluorescence-based assay.
Experiment [14] shares this test system. The experiment in a line: Inhibition of TTR V30M mutant (unknown origin)-mediated amyloid fibril formation expressed in Escherichia coli assessed as amyloid fibril percentage at 10 mM after 4 days by thioflavin-T-fluorescence based assay (reference value: 100%). Also on record: scale not given: the % may be the effect or the level left. The procedure, abridged: as §1

For experiment [15] the test system is unchanged. The experiment in a line: Stabilization of TTR V30M mutant (unknown origin) expressed in Escherichia coli assessed as formation of TTR tetramer band formation at 10 mM after 4 mins by SDS-PAGE analysis based glutaraldehyde cross-linking assay.
Experiment [16] has the same test system. Nature of the experiment: Potentiation of diflunisal-induced stabilization of TTR V30M mutant (unknown origin) expressed in Escherichia coli assessed as formation of TTR tetramer band formation at 5 mM after 4 mins by SDS-PAGE analysis based glutaraldehyde cross-linking assay relative to diflunisal alone. An outline of the steps:
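Glutaraldehyde 4 min at RT, borohydride quench, SDS-PAGE with silver stain, tetramer band quantified. Controls were pH 8.0 Tris buffer (positive) and pH 4.4 buffer without compound (negative).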

Take `C1COCCOCCOCCO1`: the outcome in [1] was Active. Also, the inhibition entry in experiment [2] and in [3] was “Active” each time.

On to `C1COCCOCCOCCOCCO1`, for which the outcome in experiment [1] was Active. The inhibition result in experiment [2] and in experiment [3] was “Active” each time.

As to `O=C(O)c1cc(-c2ccc(F)cc2F)ccc1O`, the Activity in [4] was 15%; in experiment [5], 3.1%; in experiment [6], 52%; in experiment [7], 80%; in [8] it was 35%.

On to `c1ccc2c(c1)OCCOCCOCCOCCOCCO2`, for which the Activity in experiment [9] was 100%; in [11], “Dose-dependent effect”; in experiment [12], 96%; in experiment [14], 47%. Moreover, the inhibition entry in experiment [10], in [13] and in experiment [2] was “Active” throughout.

For `C1CCC2OCCOCCOC3CCCCC3OCCOCCOC2C1` (configuration not stated), the Activity was 100% in [9], 100% in experiment [12] and 92% in experiment [14]. The inhibition entry in experiment [10], in experiment [13] and in experiment [2] was “Active” in each case.

For `O=C(O)c1ccc2c(c1)OCCOCCOCCOCCOCCO2`, the Activity in [9] is 99%; in [11], “Dose-dependent effect”; in [12] it was 92%; in [15], 68%. Moreover, the inhibition entry in [10], in experiment [13] and in experiment [2] was “Active” throughout. Besides, in experiment [16], the result was Active.

The values are drawn from ChEMBL document CHEMBL4411329, “Crown Ethers as Transthyretin Amyloidogenesis Inhibitors” (J Med Chem, 2019).
